Most compounds without a hit are left out; they make up all but 3% or so of the library.
UCH37 DUB inh: inhibitors of human UCH37 deubiquitinase, primary screen, biochemical, Ub-AMC cleavage, fluorescence; purified proteasome/UCH37; inhibition, % (no concentration beside the values); hit rate 0.33% among 330,000;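 active = mean inhibition over replicate wells above about 20%, limit read from the data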
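Signal – fluorescence, ex 355 nm, em 460 nm · System – Proteasome-bound UCH37 · Input – 0.15 nM proteasome as dispensed · Timing – 30 min preincubation with enzyme, 25 min cleavage at room temperature · Read-out basis – percent inhibition of cleavage signal versus uninhibited and no-proteasome wells · Medium – Tris-HCl pH 7.4 with ATP-MgCl2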
MEKK2 WT-MEK5: modulators of MEK5 binding to wildtype MEKK2, primary screen, biochemical, multiplex bead flow cytometry, Alexa488-MEK5. Alexa488-MEK5 binding to MEKK2 WT; actives lie on both sides. hit rate 1.1% among 290,000. binding response (% of control), % at 10 µM. Mitogen-activated protein kinase kinase kinase 2 (Homo sapiens), Q9Y2U5. AID 1531, 2009; in the data active = binding response below about 67% or above about 130%
MEKK2 mut-MEK5: MEK5 binding signal on mutant MEKK2 PB1, primary screen, biochemical, multiplex bead flow cytometry, Alexa488-MEK5 | Alexa488-MEK5 binding to MEKK2 mutant | percent response, % at 10 µM | hit rate 0.35% among 290,000 | AID 1530, 2009; in the data active = percent response above about 24%, passing the limit was not always enough
UBC13 inh: UBC13 polyubiquitin chain formation inhibitors, primary screen, biochemical, TR-FRET, uHTS | Ubiquitin-conjugating enzyme E2 N (Homo sapiens), P61088 | inhibition, % at 20 µM | hit rate 0.47% among 330,000 | AID 485273, 2010; in the data active = inhibition above about 45%, passing the limit was not always enough
Target sequence (P61088 whole entry, looked up): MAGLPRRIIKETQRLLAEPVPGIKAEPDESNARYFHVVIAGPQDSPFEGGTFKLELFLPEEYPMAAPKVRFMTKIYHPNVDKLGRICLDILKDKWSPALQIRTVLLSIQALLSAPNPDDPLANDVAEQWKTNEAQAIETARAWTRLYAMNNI
MEKK3 PB1 HTS: modulators of MEKK3-MEK5 PB1 binding, primary screen, biochemical, wildtype MEKK3, multiplex bead flow cytometry, Alexa488-MEK5; hit rate 1.4% among 290,000; binding response (% of control), % at 10 µM; Mitogen-activated protein kinase kinase kinase 3 (Homo sapiens), Q99759; bead-based flow cytometry, Alexa488-MEK5 binding to MEKK3; actives lie on both sides; 0 = blocked by unlabeled MEK5, 100 = vehicle; AID 1529, 2009;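 active = binding response more than 3 SD above or below the average of its plate-row segment, actives on both sides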;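 also: Alexa488 bead fluorescence after subtracting the streptavidin-only scavenger bead signal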
Target sequence (Q99759 whole entry, looked up): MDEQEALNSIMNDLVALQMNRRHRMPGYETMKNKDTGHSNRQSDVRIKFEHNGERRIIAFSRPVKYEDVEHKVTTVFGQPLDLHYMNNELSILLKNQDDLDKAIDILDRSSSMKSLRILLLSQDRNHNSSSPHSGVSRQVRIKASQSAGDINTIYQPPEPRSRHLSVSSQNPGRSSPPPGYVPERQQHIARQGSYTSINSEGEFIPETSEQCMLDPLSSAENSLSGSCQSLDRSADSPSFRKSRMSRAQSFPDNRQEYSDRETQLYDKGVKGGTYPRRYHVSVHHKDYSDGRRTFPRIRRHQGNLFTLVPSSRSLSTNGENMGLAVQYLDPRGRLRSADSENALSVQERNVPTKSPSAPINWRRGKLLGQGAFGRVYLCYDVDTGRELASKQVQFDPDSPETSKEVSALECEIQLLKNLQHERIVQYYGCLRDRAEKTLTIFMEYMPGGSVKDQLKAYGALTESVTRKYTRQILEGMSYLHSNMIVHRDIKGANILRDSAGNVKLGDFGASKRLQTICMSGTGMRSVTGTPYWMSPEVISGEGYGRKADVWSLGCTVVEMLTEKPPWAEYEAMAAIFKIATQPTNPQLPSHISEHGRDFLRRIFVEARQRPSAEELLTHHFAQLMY
Apaf-1 inh: inhibitors of human Apaf-1 apoptosome, primary screen, biochemical, DEVD-Rh110 fluorescence, uHTS. hit rate 0.71% among 330,000. Apoptotic protease-activating factor 1 (Homo sapiens), O14727. reconstituted apoptosome caspase-3 activity. inhibition, % at 20 µM; active = inhibition of at least 40% at 20 µM
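Material: biochemical Apaf-1 apoptosome reconstitution. Medium: Hepes buffer, pH 7.5. Also added: cytochrome c activation, bis-DEVD rhodamine 110 substrate. Timing: 30 min compound preincubation, 50 min activation, room temperature. Measured by: rhodamine 110 fluorescence at Ex 480/Em 540 nm.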
MEKK2wt confirm: modulators of MEK5 binding to wildtype MEKK2, confirmation, biochemical, single concentration, multiplex bead flow cytometry; shares compounds with MEKK3 PB1 HTS; Alexa488-MEK5 binding to MEKK2 WT; actives lie on both sides; binding response (% of control), % at 10 µM; hit rate 2.4% among 5,900; AID 1892, 2009; in the data active = binding response below about 16% or above about 210%; inactive = in between
MEKK2mut confirm: mutant MEKK2 PB1-MEK5 binding signal retest – biochemical, single concentration, multiplex bead flow cytometry, confirmation; shares compounds with MEKK3 PB1 HTS; AID 1893, 2009; percent response, % at 10 µM; hit rate 2% among 5,900; Alexa488-MEK5 binding to MEKK2 mutant; in the data active = percent response mostly above about 71%, no sharp cut-off; inactive = mostly below about 38%;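 also: higher means compound restores mutant binding toward wildtype level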
MEKK3-MEK5 inh: MEKK3 wild-type PB1 binding to MEK5, inhibitors, confirmation, biochemical, bead multiplex flow cytometry, single concentration, wildtype | Alexa488-MEK5 binding to MEKK3; active compounds read low | shares compounds with MEKK3 PB1 HTS | hit rate 1.8% among 5,900 | binding response (% of control), % at 10 µM;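 active = binding response below 72% of control, or above a set upper limit, though filed actives all read lower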;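 also: lower values mean stronger disruption of MEK5 binding to MEKK3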
Of the large screens only hits and unclear results are named; the others gave an inactive call (follow-up assays come after a bar, where shown); [ ] = remark or other dose.

O=C(NN=Cc1ccncc1)c1ccccn1	none (no result: MEKK2 WT-MEK5, MEKK2 mut-MEK5, UBC13 inh, MEKK3 PB1 HTS, Apaf-1 inh)
O=C(NCCCN1CCCCCC1)c1ccc(CS(=O)(=O)Cc2ccccc2F)o1	MEKK2 WT-MEK5 200.0, MEKK2 mut-MEK5 28.0 (no result: UBC13 inh, Apaf-1 inh) | MEKK2wt confirm inactive | MEKK2mut confirm inactive | MEKK3-MEK5 inh inactive
Cc1ccc(SCc2nc3ccccc3n2CC(=O)Nc2ccc(Cl)cc2)cc1	MEKK2 WT-MEK5 136.0, MEKK2 mut-MEK5 26.0 | MEKK2wt confirm inactive | MEKK2mut confirm inactive | MEKK3-MEK5 inh inactive
O=C(NCCN1CCCCC1)c1ccco1	MEKK3 PB1 HTS 129.0 | MEKK2wt confirm inactive | MEKK2mut confirm inactive | MEKK3-MEK5 inh inactive
Cc1cc(Sc2nnc(N=CN(C)C)s2)c2ccccc2n1	none (no result: MEKK2 WT-MEK5, MEKK2 mut-MEK5, UBC13 inh, MEKK3 PB1 HTS, Apaf-1 inh)
O=c1c2c3nc4ccccc4nc3n(/N=C/c3ccncc3)c2ncn1-c1ccccc1	MEKK3 PB1 HTS 131 (no result: UCH37 DUB inh) | MEKK2wt confirm inactive | MEKK2mut confirm inactive | MEKK3-MEK5 inh inactive
COc1ccc(C2C3=C(CC(C)(C)CC3=O)Nc3c2c(=O)n(C)c(=O)n3C)cc1OC (centres undefined)	MEKK3 PB1 HTS 128 | MEKK2wt confirm inactive | MEKK2mut confirm inactive | MEKK3-MEK5 inh inactive
O=C(c1ccccc1NS(=O)(=O)c1ccc(Cl)cc1)N1CCc2ccccc21	none
O=C(COC(=O)C1CCCCC1)Nc1ccc(N2CCCCC2)cc1	MEKK2 WT-MEK5 150, MEKK2 mut-MEK5 47 | MEKK2wt confirm inactive | MEKK2mut confirm inactive | MEKK3-MEK5 inh inactive
Clc1ccc(-c2nnc(CCc3ccccc3)o2)c(Cl)c1	MEKK3 PB1 HTS 55[inhibitor] | MEKK2wt confirm inactive | MEKK2mut confirm inactive | MEKK3-MEK5 inh inactive
CC1(C)Cc2cccc(OCC(O)CN3CCN(c4ccccn4)CC3)c2O1 (centres undefined)	MEKK3 PB1 HTS 127.0 (no result: UBC13 inh, Apaf-1 inh) | MEKK2wt confirm inactive | MEKK2mut confirm inactive | MEKK3-MEK5 inh inactive
CCOC(=O)c1c(S(=O)(=O)NCC(=O)Nc2cccc(C)n2)c(C)n(C)c1C	none
CCCC(=O)Nc1ccc2c(c1)COC2=O	none
Fc1ccccc1CNC(=S)Nc1cccc(C(F)(F)F)c1	MEKK3 PB1 HTS 134 | MEKK2wt confirm inactive | MEKK2mut confirm inactive | MEKK3-MEK5 inh inactive
CC(C)c1cc(C(=O)Nc2cc(Cl)ccc2O)no1	MEKK2 WT-MEK5 13[inhibitor], MEKK3 PB1 HTS 8.0[inhibitor] | MEKK2wt confirm inactive | MEKK2mut confirm inactive | MEKK3-MEK5 inh inactive
Cc1cc(=O)[nH]c(SCC(=O)N2C(C)CCCC2C)n1 (centres undefined)	none
O=C(Nc1ccccc1)C(c1ccccc1)C1CCCC1 (centres undefined)	MEKK3 PB1 HTS 148 (no result: UBC13 inh, Apaf-1 inh) | MEKK2wt confirm inactive | MEKK2mut confirm inactive | MEKK3-MEK5 inh inactive
COc1cc(/C=N/NC(=O)c2cccc3ccccc23)cc(OC)c1O	none (no result: UCH37 DUB inh)
CCOc1ccc(C(C(=O)NCC2CCCO2)N(C(=O)c2snc(C(N)=O)c2N)c2cccc(F)c2)cc1 (centres undefined)	none
O=c1[nH]c(C2CCCN(S(=O)(=O)c3ccccc3)C2)nc2c1nnn2Cc1ccccc1Br (centres undefined)	none
Cc1nc(NC(=O)COc2ccccc2)sc1C(=O)Nc1cccc(Cl)c1	none
COC(CNC(=O)CCc1c(C)nc2c(-c3ccc(F)cc3)c(C)nn2c1C)OC	none
CSc1nnc2ccc(-c3ccccn3)nn12	MEKK3 PB1 HTS 64[inhibitor] | MEKK2wt confirm inactive | MEKK2mut confirm inactive | MEKK3-MEK5 inh inactive
Cc1ccc(NC(=O)CN2C(=O)CCSc3ccc(S(=O)(=O)N4CCCC4)cc32)cc1C	none
CN(C)c1cccc(C(=O)OCCNC(=O)c2cccc(S(=O)(=O)N3CCOCC3)c2)c1	MEKK3 PB1 HTS 46.0[inhibitor] | MEKK2wt confirm inactive | MEKK2mut confirm inactive | MEKK3-MEK5 inh inactive
Cc1cc(NCCCN(C)C)n2nc(-c3cccs3)cc2n1	MEKK2 mut-MEK5 26.0 | MEKK2wt confirm inactive | MEKK2mut confirm inactive | MEKK3-MEK5 inh inactive
CC(/C=N\NC(=O)CN1CCN(S(=O)(=O)c2ccc(C)cc2)CC1)=C\c1ccccc1	MEKK3 PB1 HTS 132 (no result: UCH37 DUB inh, UBC13 inh, Apaf-1 inh) | MEKK2wt confirm inactive | MEKK2mut confirm inactive | MEKK3-MEK5 inh inactive
CC12CCC(=O)N1C(C(=O)OCC(=O)Nc1ccc(S(N)(=O)=O)cc1)CS2 (centres undefined)	MEKK2 WT-MEK5 49[inhibitor] | MEKK2wt confirm inactive | MEKK2mut confirm inactive | MEKK3-MEK5 inh inactive
Cc1noc(NC(=O)c2cccc(Cl)c2Cl)c1C#N	MEKK3 PB1 HTS 73[inhibitor] | MEKK2wt confirm inactive | MEKK2mut confirm inactive | MEKK3-MEK5 inh inactive
CN(C)CCN(Cc1cc2cc3c(cc2[nH]c1=O)OCCO3)C(=S)NCC1CCCO1 (centres undefined)	none
COc1ccc(N2CCN(CCCNC(=O)c3cc4sccc4n3C)CC2)cc1	MEKK2 WT-MEK5 148 | MEKK2wt confirm inactive | MEKK2mut confirm inactive | MEKK3-MEK5 inh inactive
O=c1[nH]n2c(=O)c3c([nH]c2c1N=Nc1cccc(Cl)c1)CCC3	none (no result: UBC13 inh, Apaf-1 inh)
COc1cccc(C2=NO[C@@H]3C(=O)N(Cc4ccccc4)C(=O)[C@H]23)c1OC	MEKK3 PB1 HTS 128 | MEKK2wt confirm inactive | MEKK2mut confirm inactive | MEKK3-MEK5 inh inactive
COC(=O)Cn1cc(C(=O)C2CC2)c2ccccc21	none
CN1CCN(C(=O)N2c3ccccc3C=Cc3ccccc32)CC1	MEKK2 WT-MEK5 0.0[inhibitor], MEKK3 PB1 HTS 0.0[inhibitor] | MEKK2wt confirm inactive | MEKK2mut confirm inactive | MEKK3-MEK5 inh inactive
C#CCOCCOCCOCCNc1nc(N2CCN(C(=O)C(CCC(=O)O)n3cc(C(N)CC(C)C)nn3)CC2)nc(N2CCN(C(=O)C(Cc3cc4ccccc4[nH]3)n3cc(C(N)Cc4ccc(O)cc4)nn3)CC2)n1 (centres undefined)	none

Screens (PubChem BioAssay)
